# Assay outcomes deposited in PubChem by Johns Hopkins Ion Channel Center.
# The list is not random: actives were taken first. Their share in the collection is about 3.8%.
# KCNK9 inh – inhibitors of human KCNK9 two-pore domain potassium channel; Q9NPC2; HEK293 KCNK9, FluxOR thallium flux fluorescence; hits give low values; B-score at 10 µM; 1.2% of 310,000 active;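 active = ratio B-score over 3 SD below the library mean, with starting fluorescence within 5 SD of its mean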;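 note: negative B-score means less thallium flux so channel inhibition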
# KCNQ1 act – potentiates or activates the human KCNQ1 potassium channel. P51787. CHO-K1 KCNQ1, thallium flux FluxOR fluorescence; hits give high values. B-score at 10 µM. 0.35% of 310,000 active;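 active = fluorescence ratio B-score, a plate-corrected score, at least three library SD, with initial intensity B-score within 5 SD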
#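 Schedule – 37 °C overnight plating, 90-min dark dye load, 20-min compound pretreatment · System – stable KCNQ1 CHO-K1 line · Probe or stimulus – thallium- and potassium-containing depolarizing buffer · Measured by – kinetic FluxOR fluorescence, 10 s baseline plus 110 s post-stimulus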
# Kir21 block – blocks the mouse Kir2.1 inward-rectifier potassium channel. B-score at 10 µM. AID 1672. 0.85% of 310,000 active. HEK293-Kir2.1, FluxOR thallium flux fluorescence; hits give low values;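 active = fluorescence ratio B-score at or below minus 3 SD of library scores, with starting-brightness B-score within 2 SD, cut at about -4.2 in these data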;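 note: channel flux triggered by added potassium and thallium sulfate stimulus; B-score of peak minus minimum fluorescence over baseline after thallium stimulus; more negative B-score means stronger Kir2.1 block with less thallium influx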
# KCNK3 inh – human KCNK3 channel inhibition, primary screen. CHO-KCNK3 thallium flux, FluxOR fluorescence; hits give low values. B-score at 10 µM. 0.84% of 340,000 active. AID 602410;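 active = B-score under library mean minus 4 SD, starting fluorescence ratio at most library mean plus 5 SD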;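 note: more negative B-score means stronger inhibition of thallium flux through KCNK3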
# Target sequence (O14649 whole entry, looked up): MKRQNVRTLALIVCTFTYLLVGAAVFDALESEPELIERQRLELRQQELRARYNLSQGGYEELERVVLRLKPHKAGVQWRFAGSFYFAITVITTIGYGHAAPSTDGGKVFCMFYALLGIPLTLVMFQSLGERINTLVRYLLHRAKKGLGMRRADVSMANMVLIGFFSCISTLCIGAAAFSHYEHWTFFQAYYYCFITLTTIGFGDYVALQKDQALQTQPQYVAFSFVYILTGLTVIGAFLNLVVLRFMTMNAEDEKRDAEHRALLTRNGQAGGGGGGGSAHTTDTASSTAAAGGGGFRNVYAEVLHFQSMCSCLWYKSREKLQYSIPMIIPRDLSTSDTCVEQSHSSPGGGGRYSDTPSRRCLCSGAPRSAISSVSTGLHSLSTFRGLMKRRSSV
# hERG rescue – compounds protecting human hERG from proarrhythmic drug block | Q12809 | CHO-hERG, FluxOR thallium flux, dofetilide IC70 present | activation (rescue from dofetilide block), less the hit threshold, % at 10 µM | 0.51% of 310,000 active | AID 1511;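 active = activation above the mean of controls blocked by dofetilide plus 5 SD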;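 note: thallium influx through hERG after potassium depolarization seen as dye fluorescence rise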
# KCNQ1 inh – blocks the human KCNQ1 potassium channel. CHO-K1 KCNQ1, FluxOR thallium flux fluorescence; hits give high values. 1.3% of 310,000 active. B-score at 10 µM. AID 2642;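 active = compounds whose thallium flux B-score, printed positive for inhibition, exceeds three library SD while starting fluorescence stays within three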;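 note: channel opened by potassium depolarization with thallium stimulus after 20 min compound exposure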
# KCNK9 block conf – human KCNK9 inhibitor confirmation; shares compounds with KCNK9 inh; HEK293 KCNK9 cells, FluxOR thallium flux fluorescence; inhibition, % at 10 µM; 43% of 4,900 active; AID 492992;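 active = thallium signal inhibited by more than 5 SD of the compound-free buffer control wells, on both duplicate plates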;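 note: 0% = assay buffer control wells without compound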
# Kir21 sel – selectivity of KCNK9 modulators against mouse Kir2.1. shares compounds with KCNK9 inh. Kir2.1 cells, FluxOR thallium flux fluorescence. inhibition, % at 10 µM. 4% of 4,900 active. AID 492993;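 active = thallium signal drop more than 5 SD beyond the mean of the no-compound control wells, seen in both duplicate plates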;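 note: signal is fluorescence rise after thallium addition divided by baseline fluorescence; plate controls were assay buffer only for no effect and full block by chlorpromazine control for full effect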
# HEK293 Tl ctr – second check of KCNK9 modulator effects in non-induced HEK293 cells | shares compounds with KCNK9 inh | FluxOR thallium flux | inhibition, % at 10 µM | 40% of 4,900 active;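 active = thallium signal drop beyond 5 SD of the untreated control mean, on both duplicate plates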;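 note: plate controls were buffer only IC0 wells for no effect and SID17386958 at its maximal inhibitory level for full effect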
# An asterisk follows results filed as active; i = inactive; · = not tested or not shown.
SMILES,KCNK9 inh,KCNQ1 act,Kir21 block,KCNK3 inh,hERG rescue,KCNQ1 inh,KCNK9 block conf,Kir21 sel,HEK293 Tl ctr
O=c1c(Cc2ccc(Cl)cc2Cl)c(O)ccn1Cc1ccc(Cl)cc1,i,i,0.95,i,-8.6,8*,i,i,i
CO/N=C/CC(=O)c1ccc([N+](=O)[O-])c(CS(=O)(=O)c2ccc(Cl)cc2)c1,i,i,-1.89,i,-2.2,i,·,·,·
c1ccc(OCc2noc(CN3CCC(C4CCCCC4)C3)n2)cc1 (stereo not drawn),i,i,0.78,i,-7.3,i,i,i,i
O=C(Nc1nc(-c2ccccn2)cs1)c1ccc(Cl)s1,i,i,-1.11,i,-3.4,i,·,·,·
COc1ccc(-n2ncc3c2CC(C)(C)CC3NC(=O)CCN2CCCCC2=O)cc1 (stereo not drawn),i,i,-0.04,i,-7.0,i,·,·,·
Fc1ccccc1C1CCN(Cc2nc(COc3ccccc3)no2)C1 (stereo not drawn),i,i,0.05,i,-16.3,i,i,i,i
Cc1ccc(F)c([C@H]2[C@H]3C=CC[C@@H](C)[C@@H]3C(=O)N2Cc2ccccc2)c1,-8.55*,i,-0.15,i,-26.4,i,52.5%*,i,60.5%*
COc1ccc(C2Nc3ccccc3C(=O)N2Cc2ccco2)cc1COc1ccccc1F (stereo not drawn),-9.03*,i,-1.23,i,-7.3,i,46.5%*,i,33.5%*
Oc1cccc(C(O)CNCc2ccc(OCc3ccc(Cl)cc3Cl)cc2)c1 (stereo not drawn),i,i,-1.87,i,-13.4,i,·,·,·
CCCCn1c(NC(=O)c2ccccc2)c(C#N)c2nc3ccccc3nc21,·,·,·,i,·,·,·,·,·
CN(C)c1ccc(/C=N/n2c(-c3ccccc3Br)n[nH]c2=S)cc1,i,i,0.45,i,-3.2,i,i,i,i
CCN(C(=O)CCc1nnc2ccc(N3CCC4(CC3)OCCO4)nn12)c1ccccc1,i,i,-0.22,i,-6.5,i,·,·,·
C=CCn1c(SCC(N)=O)nc2scc(-c3ccc(C)o3)c2c1=O,i,i,-0.2,i,-0.9,i,·,·,·
CNC[C@H](CC1CCCCC1)NC[C@H](Cc1ccccc1)NCCC12CC3CC(CC(C3)C1)C2,-10.2*,i,-8.21*,i,-2.8,i,61.5%*,79.5%*,26.0%*
CC1Cc2nc(SCC(=O)Nc3ccc4c(c3)OCO4)n(CCc3ccccc3)c(=O)c2S1 (stereo not drawn),-12.5*,i,-1.87,i,-10.0,i,58.0%*,i,i
CC[C@@H]1CC=C[C@H]2[C@H]1C(=O)N(Cc1ccccc1)[C@H]2c1ccc(C(F)(F)F)cc1,-8.45*,i,0.6,i,-13.2,i,50.5%*,i,47.5%*
CC(C)(C)c1ccc(C(=S)N2CCN(c3ccccc3)CC2)cc1,i,i,0.39,i,-7.8,6*,i,i,i
CC(NC(=S)NC(=O)c1ccccc1)c1ccccc1 (stereo not drawn),i,i,-0.07,i,-4.7,i,i,i,i
CN(CC(=O)NC(=O)NCc1ccccc1)Cc1ccc(Cl)cc1,i,i,-0.95,i,-4.4,i,i,i,i
CC(=O)c1ccc(N2CCN(C(=O)/C=C/c3ccc(S(=O)(=O)N4CCOCC4)cc3)CC2)cc1,i,i,0.78,i,-13.5,i,·,·,·
COc1ccc(NC(=O)CSc2nnc(Cc3cccs3)n2-c2ccc(C)cc2)cc1,i,i,-1,i,-6.6,i,i,i,i
COc1ccc(C(=O)C2CCCN(C/C=C/c3ccccc3OC)C2)c(OC)c1 (stereo not drawn),i,i,-2.74,i,-19.7,i,i,i,i
CN(C)c1oc(/C=C/c2cccs2)nc1S(=O)(=O)c1ccccc1,-8.11*,i,-0.21,i,-5.2,i,42.0%*,i,i
O=C(Nc1cnn(Cc2ccc(F)cc2)c1)c1cnn2c(C(F)F)cc(-c3ccccc3)nc12,-12.8*,i,-0.46,i,-10.3,i,50.0%*,i,36.0%*
Cc1ccc(NC(=O)COC(=O)/C(=C/c2cccs2)c2cccs2)cc1S(=O)(=O)N(C)C,i,i,0.53,i,-12.6,i,·,·,·
SMILES,KCNK9 inh,KCNQ1 act,Kir21 block,KCNK3 inh,hERG rescue,KCNQ1 inh,KCNK9 block conf,Kir21 sel,HEK293 Tl ctr
CCOC(=O)C1CCCN(C(=O)CCCn2nnnc2CN2CCC(C)CC2)C1 (stereo not drawn),i,i,2.7,i,-2.7,i,·,·,·
Cc1ccc(/C=N/N2CCN(Cc3cccc4ccccc34)CC2)s1,i,i,-0.02,i,-4.3,i,i,i,i
COc1ccc(N/C(C)=C/C(=O)c2ccccc2)cc1,i,i,1.06,i,-2.1,i,·,·,·
O=S(=O)(Nc1c(S(=O)(=O)c2ccccc2)c2nc3ccccc3nc2n1C1CCCCC1)c1ccccc1,i,i,-5.13*,i,-16.9,i,i,i,i
COc1ccc(/C=N/NC(=O)CC(=O)NCc2cccnc2)cc1[N+](=O)[O-],i,i,-1,i,-2.5,i,·,·,·
CCOC(=O)c1c(NS(=O)(=O)c2ccc(Br)cc2)sc2c1CCC2,i,56*,0.18,i,61.6*,i,i,i,i
CCCNC(=S)Nc1cccc(C(F)(F)F)c1,i,i,0.94,i,-8.4,i,·,·,·
COc1ccccc1C/C(N)=N/OC(=O)COc1ccc(C)cc1C,i,i,-1.88,i,-11.7,i,i,i,i
O=C(C1CCN(S(=O)(=O)c2ccc(Br)s2)CC1)N1CCc2ccccc21,i,i,0.31,i,-10.7,i,i,i,i
CC1CCCN(CCOCCOc2ccc(Br)cc2Cl)C1 (stereo not drawn),i,i,-1.31,i,-10.4,i,·,·,·
Cc1ccc(C(=O)Nc2cccc(O)c2)cc1S(=O)(=O)N1CCCCCC1,i,i,-0.56,i,-5.0,i,·,·,·
COCCn1c(SCc2nnc(-c3ccccc3)o2)nc2sc3c(c2c1=O)CCC3,-11.2*,i,0.35,i,-22.6,i,37.0%*,i,32.5%*
Cc1cc(-c2ccc3ccccc3c2)n2ncnc2n1,i,i,0.16,i,-7.5,i,·,·,·
COc1ccc(C)cc1S(=O)(=O)N(CC(=O)NCc1ccc(Cl)cc1)Cc1ccccc1,-10*,i,0.75,i,-10.9,i,i,i,39.5%*
c1ccc(-c2nc(NCc3ccco3)c3oc4ccccc4c3n2)cc1,-8.67*,i,-0.22,i,-17.9,i,38.5%*,i,35.0%*
